TAAR1 agonist = agonists of human TAAR1 | Q96RJ0 | CHO RD-HGA16 TAAR1, Fluo-8 calcium fluorescence; vehicle wells 0%, saturating PEA agonist 100% | activation, % at 3 µM | actives 0.99% (n = 360,000);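 active = activation above the mean activation of all test compounds in the run plus 3 SD, cut at about 38% in these data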
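Assay system – CHO-derived RD-HGA16 cells with stable Gα16 and human TAAR1 · Compound dosing – one-point dosing at 3 µM (nominal) · Incubation – 17-24 h seeding, 75 min 37 °C dye, 30 min RT · Measured by – kinetic Fluo-8 calcium fluorescence · Control set – DMSO vehicle as 0%, PEA at EC100 as 100% · Repeats – single well for each compound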
MC4R ag barr = human MC4R agonism via beta-arrestin; activation, % at 8.9 µM; U2OS MC4R beta-arrestin complementation, luminescence; percent of melanotan II response, DMSO zero; actives 0.98% (n = 360,000);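 active = activation above a per-plate cutoff, the mean activation of sample wells on that plate plus 3 SD, cut at about 8% in these data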
MC4R antagonist = antagonists of human melanocortin 4 receptor (MC4R); P32245; MC4R-expressing cells, MTII-stimulated cAMP, LANCE TR-FRET; inhibition, % at 6.5 µM; actives 0.48% (n = 360,000);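 active = inhibition above its plate's cutoff, the mean of tested wells on that plate plus 3 SD, cut at about 29% in these data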;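 also: 0% = Melanotan II alone and 100% = Melanotan II plus saturating MCL0020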
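System – human MC4R-expressing U2OS cells · Also added – Melanotan II · Dosing – one concentration, 6.5 µM nominal · Timing – 30-min compound, 1-h challenge, 1-h detection, room temperature · Measured by – Eu-cAMP/anti-cAMP TR-FRET, emission 671 nm · Replicates – singlicate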
m5-HT2A agonist = agonists of mouse serotonin 5-HT2A receptor (HTR2A). actives 0.66% (n = 360,000). AID 624169. CHO-K1 mHTR2A beta-arrestin complementation, luminescence; percent of 30 µM serotonin response. activation, % at 7.6 µM. P35363;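 active = activation above a run cutoff, the mean activation of all tested compounds plus 3 SD, cut at about 14% in these data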;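 also: 0% = plate median of compound wells and 100% = 30 µM serotonin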
TAAR1 antag = human TAAR1 antagonism. Q96RJ0. CHO RD-HGA16 TAAR1, Fluo-8 calcium fluorescence, antagonist. inhibition, % at 3 µM. actives 1.5% (n = 360,000). AID 624466;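 active = inhibition above a per-plate cutoff, the mean inhibition of test compounds on that plate plus 3 SD, cut at about 49% in these data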;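 also: 0% = DMSO plus EC80 beta-PEA response and 100% = DMSO alone without agonist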
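Assay system: RD-HGA16 CHO cells with stable hTAAR1 and Gα16 / Reagent: EC80 β-phenethylamine stimulus / Doses: 3 µM, single point / Timing: dye loading 75 min at 37 °C, then 30 min room temperature / Measured by: Fluo-8 intracellular calcium dye fluorescence, real-time kinetic reads / Controls: vehicle wells and EC80 agonist wells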
Beta2AR agonist = activates human beta-2 adrenergic receptor causing internalization | Am2.2-beta2AR cells, FAP receptor internalization, flow cytometry | response, % (test concentration not listed) | actives 0.43% (n = 340,000);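 active = response above a set limit, near 3 SD of response in nonfluorescent compounds, cut at about 42% in these data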
Target sequence (P07550 whole entry, looked up): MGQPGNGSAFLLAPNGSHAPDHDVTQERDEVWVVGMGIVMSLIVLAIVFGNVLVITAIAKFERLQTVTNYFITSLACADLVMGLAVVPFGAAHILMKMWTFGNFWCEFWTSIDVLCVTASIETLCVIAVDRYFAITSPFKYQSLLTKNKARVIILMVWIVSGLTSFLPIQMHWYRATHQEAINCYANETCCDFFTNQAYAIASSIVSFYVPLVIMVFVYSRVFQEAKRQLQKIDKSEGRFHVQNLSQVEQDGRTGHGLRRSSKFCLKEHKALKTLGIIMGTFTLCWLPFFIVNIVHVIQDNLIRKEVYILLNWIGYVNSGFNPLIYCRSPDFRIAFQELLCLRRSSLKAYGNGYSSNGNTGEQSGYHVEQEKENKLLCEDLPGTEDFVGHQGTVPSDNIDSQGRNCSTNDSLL
OPRM1 ag = OPRM1 agonism in mouse HTR2A counterscreen; shares compounds with m5-HT2A agonist; U2OS OPRM1 beta-arrestin PathHunter, luminescence; DMSO 0%, DAMGO 9.3 µM 100%; activation, % at 9.3 µM; actives 5.3% (n = 2,300);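 active = mean activation above the mean of DMSO-only wells plus 3 SD, cut at about 0.5% in these data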
m5-HT2A ag conf = mouse HTR2A agonism confirmed; CHO-K1 PathHunter beta-arrestin recruitment, luminescence; DMSO 0%, 30 µM serotonin 100%; shares compounds with m5-HT2A agonist; activation, % at 7.6 µM; actives 19% (n = 2,300);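 active = mean activation across triplicates above the hit threshold derived in the original primary screen, cut at about 15% in these data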
Starred values were filed as active, the others as inactive; . = no result shown. An excerpt weighted towards active compounds, which were near 4.3% of everything screened.

SMILES | TAAR1 agonist | MC4R ag barr | MC4R antagonist | m5-HT2A agonist | TAAR1 antag | Beta2AR agonist | OPRM1 ag | m5-HT2A ag conf
COc1ccc(-c2cc(NC=O)c3ncc(-c4ccc(OC)c(OC)c4)n3c2)c(OC)c1 | 0 | 4 | -64 | 5 | -4 | . | . | .
COC(=O)C(Cc1ccc(O)cc1)NS(=O)(=O)Cc1ccccc1 (centres undefined) | 3 | . | . | . | -30 | . | . | .
COc1ccc(CCNC(=O)CC2Nc3ccccc3NC2=O)cc1 (centres undefined) | 13 | -1 | -4 | 0 | 1 | 1 | . | .
C[C@H]1Cn2cnc(C(=O)N(C)Cc3ccccc3)c2C(=O)N1 | -1 | . | . | . | -5 | . | . | .
CC(=O)Nc1cc(NC(C)=O)cc(C(=O)OCC(=O)c2ccc3c(c2)NC(=O)CO3)c1 | 0 | -1 | 17 | 20* | 0 | 2 | -1 | -4
COc1ccc(NC(=O)C2CC3C=CC2C3)c([N+](=O)[O-])c1 (centres undefined) | -1 | 1 | -4 | 15* | -22 | -6 | 0 | 1
O=C(NCc1ccco1)c1cc(-c2ccccc2)on1 | 10 | -2 | -4 | 1 | 3 | -7 | . | .
O=C(Cn1c(=O)c2cccn2c2cccnc21)N1CCN(c2ccc(Cl)cc2)CC1 | . | 1 | -3 | 15* | . | -7 | -1 | -1
Cc1ccc2nccc(C(=O)N3CCCC(Nc4ccc(F)cc4)C3)c2c1 (centres undefined) | 3 | -3 | 17 | 18* | -6 | 0 | -1 | -2
S=c1[nH]nc(-c2cccnc2)n1/N=C/C=C/c1ccccc1 | -1 | 0 | -4 | 16* | -3 | -7 | -1 | 0
CCSc1nc2ccccc2n1CC(N)=O | 5 | 0 | 0 | -1 | -9 | 10 | . | .
CCOc1ccc(CCNC(=O)c2cc3c(s2)CS(=O)(=O)C3)cc1OCC | 3 | -1 | 10 | 0 | -5 | 6 | . | .
C=C(C)c1cccc(C(C)(C)NC(=O)Nc2ccc(OC)cc2)c1 | 5 | 7 | 5 | 17* | -5 | -3 | 0 | 0
CCOC(=O)c1ccc(Nc2nc(C(=O)OCC)nc3ccccc23)cc1 | 3 | 0 | 10 | -2 | 41 | -7 | . | .
COc1ccc(CCNC(=O)c2cccc(S(=O)(=O)N3CCOCC3)c2)cc1OC | 3 | -5 | -4 | 16* | -4 | 0 | 0 | -1
Cc1ccc(-c2csc(N/N=C/c3ccco3)n2)cc1 | -2 | 0 | 9 | 2 | 1 | -4 | . | .
CCOC(=O)C1(C)CCCN1C(=O)c1ccccc1OC (centres undefined) | -1 | 0 | 13 | 15* | 5 | . | -1 | -4
Cc1cc([N+](=O)[O-])ccc1NC(=O)c1cncc(Br)c1 | 0 | -1 | -5 | 16* | -8 | -7 | 0 | -5
COc1ccc(CC(=O)Nc2cccc(-c3csc(C)n3)c2)cc1 | 2 | 0 | 2 | -4 | 8 | -3 | . | .
CN(C)C(=O)c1ccc(NC(=O)COC(=O)C2=COCCO2)cc1 | 1 | -3 | 17 | 18* | -7 | 3 | -1 | -4
Cc1ccc(C(=O)Nc2cc(=O)n(C)c(=O)n2C)cc1C | 0 | -2 | 4 | 16* | -2 | 2 | 0 | -2
COc1ccc(C(O)c2nc(-c3cccc(O)c3)cs2)cc1 (centres undefined) | 7 | -1 | 0 | 17* | -10 | . | -1 | -1

Screens (PubChem)
